{"source": "ChEMBL document CHEMBL1132958", "about": "“Design of monocyclic (1-3) and dicyclic (1-3/4-10) gonadotropin releasing hormone (GnRH) antagonists” (J Med Chem, 2000)", "key": {"[1]": {"test_system": "Rattus norvegicus", "test": "Evaluated for number of rats ovulating in an in vivo anti-ovulatory assay at dose(25 microg); 3/4", "format": "functional, organism-based"}, "[2]": {"test_system": "Rattus norvegicus", "test": "Evaluated for number of rats ovulating in an in vivo anti-ovulatory assay at dose(50 microg); 0/6", "format": "functional, organism-based"}, "[3]": {"test_system": "Rattus norvegicus", "test": "Evaluated for number of rats ovulating in an in vivo anti-ovulatory assay at dose (25 microg); 0/6", "format": "functional, organism-based"}, "[4]": {"test_system": "Rattus norvegicus", "test": "Evaluated for number of rats ovulating in an in vivo anti-ovulatory assay at dose (10 microg); 10/10", "format": "functional, organism-based"}, "[5]": {"test_system": "Rattus norvegicus", "test": "Evaluated for number of rats ovulating in an in vivo anti-ovulatory assay at dose (500 microg); 7/8", "format": "functional, organism-based"}, "[6]": {"test_system": "Rattus norvegicus", "test": "Evaluated for number of rats ovulating in an in vivo anti-ovulatory assay at dose(1000 microg); 7/8", "format": "functional, organism-based"}, "[7]": {"test_system": "Rattus norvegicus", "test": "Evaluated for number of rats ovulating in an in vivo anti-ovulatory assay at dose (250 microg); 0/6", "format": "functional, organism-based"}, "[8]": {"test_system": "Rattus norvegicus", "test": "Evaluated for number of rats ovulating in an in vivo anti-ovulatory assay at dose (100 microg); 2/9", "format": "functional, organism-based"}, "[9]": {"test_system": "Rattus norvegicus", "test": "Evaluated for number of rats ovulating in an in vivo anti-ovulatory assay at dose(100 microg); 0/5", "format": "functional, organism-based"}, "[10]": {"test_system": "Rattus norvegicus", "test": "Evaluated for number of rats ovulating in an in vivo anti-ovulatory assay at dose(50 microg); 1/4", "format": "functional, organism-based"}, "[11]": {"test_system": "Rattus norvegicus", "test": "Evaluated for number of rats ovulating in an in vivo anti-ovulatory assay at dose (25 microg); 5/6", "format": "functional, organism-based"}, "[12]": {"test_system": "Rattus norvegicus", "test": "Evaluated for number of rats ovulating in an in vivo anti-ovulatory assay at dose (100 microg); 6/11", "format": "functional, organism-based"}, "[13]": {"test_system": "Rattus norvegicus", "test": "Evaluated for number of rats ovulating in an in vivo anti-ovulatory assay at dose (250 microg); 5/9", "format": "functional, organism-based"}, "[14]": {"test_system": "Rattus norvegicus", "test": "Evaluated for number of rats ovulating in an in vivo anti-ovulatory assay at dose (500 microg); 4/8", "format": "functional, organism-based"}, "[15]": {"target": "T1, Gonadotropin-releasing hormone receptor (Rattus norvegicus, UniProt P30969)", "T1 sequence (P30969 whole entry)": "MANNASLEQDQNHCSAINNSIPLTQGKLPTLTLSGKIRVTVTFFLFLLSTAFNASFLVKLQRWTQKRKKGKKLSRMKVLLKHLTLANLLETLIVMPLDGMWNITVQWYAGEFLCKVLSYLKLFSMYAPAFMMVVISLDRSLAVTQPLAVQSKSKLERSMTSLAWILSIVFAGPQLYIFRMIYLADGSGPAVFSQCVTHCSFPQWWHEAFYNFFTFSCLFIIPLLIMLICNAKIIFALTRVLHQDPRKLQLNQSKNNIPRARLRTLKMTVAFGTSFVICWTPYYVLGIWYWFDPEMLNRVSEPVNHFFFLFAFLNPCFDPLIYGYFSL", "test": "Competitive radioligand binding assay for rat Gonadotropin-releasing hormone receptor cells stably transfected in human HEK293", "procedure,_shortened": "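Membranes from HEK-293 cells stably expressing rat GnRH receptor (5% sucrose homogenate; nuclei removed at 3000g, membranes pelleted at 20000g, 4 °C), 7 µg protein in 10 mM Hepes pH 7.5, 150 mM NaCl, 0.1% BSA. Competitor at varying concentrations vs des-Gly10-[125I-Tyr5,DAla6,NMeLeu7,Pro9-NHEt]GnRH (~100 000 cpm), 90 min; PEI-coated GF/C filtration, PBS wash, γ counting. Ki by nonlinear least-squares fit; ≥3 independent experiments, mean ± SEM.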"}, "[16]": {"test_system": "Rattus norvegicus", "test": "Evaluated for number of rats ovulating in an in vivo anti-ovulatory assay at dose (1000 microg); 3/8", "format": "functional, organism-based"}}, "note": "Activity calls are given as the source filed them. The calls are words filed in the database; no cut-off is given here.", "data": [{"molecule": "CC(=O)N[C@H]1CC(=O)NCCC(=O)N[C@@H](C(=O)N[C@@H](CO)C(=O)N[C@@H](Cc2ccc(O)cc2)C(=O)N[C@H](Cc2ccc3ccccc3c2)C(=O)N[C@H](CC(C)C)C(=O)N[C@@H](CCCN=C(N)N)C(=O)N2CCC[C@H]2C(=O)N[C@H](C)C(N)=O)CNC(=O)[C@@H](Cc2ccc(Cl)cc2)NC1=O", "values": [{"measurement": "Activity", "setting": "[1]", "result": "inactive"}, {"measurement": "Activity", "setting": "[2]", "result": "Active"}]}, {"molecule": "CC(=O)N[C@H]1CC(=O)NCC(=O)N[C@@H](C(=O)N[C@@H](CO)C(=O)N[C@@H](Cc2ccc(O)cc2)C(=O)N[C@H](Cc2ccc3ccccc3c2)C(=O)N[C@H](CC(C)C)C(=O)N[C@@H](CCCN=C(N)N)C(=O)N2CCC[C@H]2C(=O)N[C@H](C)C(N)=O)CCCNC(=O)[C@@H](Cc2ccc(Cl)cc2)NC1=O", "values": [{"measurement": "Activity", "setting": "[3]", "result": "Active"}, {"measurement": "Activity", "setting": "[4]", "result": "inactive"}]}, {"molecule": "CC(=O)N[C@H]1CC(=O)N[C@@H](C)C(=O)N[C@@H](C(=O)N[C@@H](CO)C(=O)N[C@@H](Cc2ccc(O)cc2)C(=O)N[C@H](CCCN=C(N)N)C(=O)N[C@H](CC(C)C)C(=O)N[C@@H](CCCN=C(N)N)C(=O)N2CCC[C@H]2C(=O)N[C@H](C)C(N)=O)CCCNC(=O)[C@@H](Cc2ccc(Cl)cc2)NC1=O", "values": [{"measurement": "Activity", "setting": "[5]", "result": "inactive"}]}, {"molecule": "CC(=O)N[C@H]1CC(=O)N[C@H](C(=O)N[C@@H](CO)C(=O)N[C@@H](Cc2ccc(O)cc2)C(=O)N[C@H](Cc2ccc3ccccc3c2)C(=O)N[C@H](CC(C)C)C(=O)N[C@@H](CCCN=C(N)N)C(=O)N2CCC[C@H]2C(=O)N[C@H](C)C(N)=O)CNC(=O)[C@@H](Cc2ccc(Cl)cc2)NC1=O", "values": [{"measurement": "Activity", "setting": "[6]", "result": "inactive"}]}, {"molecule": "CC(=O)N[C@H]1CC(=O)N[C@@H](C)C(=O)N[C@@H](C(=O)N[C@@H](CO)C(=O)N[C@@H](Cc2ccc(O)cc2)C(=O)N[C@H](Cc2ccc3ccccc3c2)C(=O)N[C@H](CC(C)C)C(=O)N[C@@H](CCCN=C(N)N)C(=O)N2CCC[C@H]2C(=O)N[C@H](C)C(N)=O)CCCNC(=O)[C@@H](Cc2ccc(Cl)cc2)NC1=O", "values": [{"measurement": "Activity", "setting": "[7]", "result": "Active"}, {"measurement": "Activity", "setting": "[8]", "result": "Weak activity"}]}, {"molecule": "CC(=O)N[C@H]1CCC(=O)N[C@@H](C(=O)N[C@@H](CO)C(=O)N[C@@H](Cc2ccc(O)cc2)C(=O)N[C@H](Cc2ccc3ccccc3c2)C(=O)N[C@H](CC(C)C)C(=O)N[C@@H](CCCN=C(N)N)C(=O)N2CCC[C@H]2C(=O)N[C@H](C)C(N)=O)CCCCNC(=O)[C@@H](Cc2ccc(Cl)cc2)NC1=O", "values": [{"measurement": "Activity", "setting": "[9]", "result": "Active"}, {"measurement": "Activity", "setting": "[10]", "result": "Active"}]}, {"molecule": "CC(=O)N[C@H]1CC(=O)NCCCC(=O)N[C@@H](C(=O)N[C@@H](CO)C(=O)N[C@@H](Cc2ccc(O)cc2)C(=O)N[C@H](Cc2ccc3ccccc3c2)C(=O)N[C@H](CC(C)C)C(=O)N[C@@H](CCCN=C(N)N)C(=O)N2CCC[C@H]2C(=O)N[C@H](C)C(N)=O)CNC(=O)[C@@H](Cc2ccc(Cl)cc2)NC1=O", "values": [{"measurement": "Activity", "setting": "[11]", "result": "inactive"}, {"measurement": "Activity", "setting": "[12]", "result": "Weak activity"}]}, {"molecule": "CC(=O)N[C@H]1CC(=O)N[C@H](C)C(=O)N[C@@H](C(=O)N[C@@H](CO)C(=O)N[C@@H](Cc2ccc(O)cc2)C(=O)N[C@H](Cc2ccc3ccccc3c2)C(=O)N[C@H](CC(C)C)C(=O)N[C@@H](CCCN=C(N)N)C(=O)N2CCC[C@H]2C(=O)N[C@H](C)C(N)=O)CCCNC(=O)[C@@H](Cc2ccc(Cl)cc2)NC1=O", "values": [{"measurement": "Activity", "setting": "[13]", "result": "Weak activity"}, {"measurement": "Activity", "setting": "[14]", "result": "Weak activity"}]}, {"molecule": "CC(=O)NC1CCCNC(=O)CCNC(=O)C[C@@H](C(=O)N[C@@H](CO)C(=O)N[C@@H](Cc2ccc(O)cc2)C(=O)N[C@H](Cc2ccc3ccccc3c2)C(=O)N[C@H](CC(C)C)C(=O)NC(CCCN=C(N)N)C(=O)N2CCC[C@H]2C(=O)N[C@H](C)C(N)=O)NC(=O)[C@@H](Cc2ccc(Cl)cc2)NC1=O", "note": "(stereo in doubt)", "values": [{"measurement": "Ki", "setting": "[15]", "result": 2.2, "unit": "nM"}, {"measurement": "Activity", "setting": "[16]", "result": "Weak activity"}]}]}
